Tests used:
[1] = target: Centromere-associated protein E (Homo sapiens, UniProt Q02224, I182L/K184T); assay: Binding affinity to human CENP-E I182L/K184T mutant assessed as inhibition constant
5637 = assay: Anticancer activity against human 5637 cells assessed as cell growth inhibition measured after 72 hrs by DAPI staining based analysis; type: functional
In short: (§1)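 Cells were seeded and, after 24 h, DNA content was read as T0. Cells were then exposed to varying drug concentrations for a further 72 h (T72). Fixed cells were DAPI-stained and DNA content measured by automated imaging. T72 values were normalized to T0. GI50 is the concentration giving 50% growth inhibition between T0 and Ymax, obtained by curve fitting.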

CWR22R = assay: Anticancer activity against human 22Rv1 cells assessed as cell growth inhibition measured after 72 hrs by DAPI staining based analysis; type: functional; in short: as §1
639-V = assay: Anticancer activity against human 639-V cells assessed as cell growth inhibition measured after 72 hrs by DAPI staining based analysis; type: functional; in short: as §1
A204 = assay: Anticancer activity against human A204 cells assessed as cell growth inhibition measured after 72 hrs by DAPI staining based analysis; type: functional; in short: as §1
AN3-CA = assay: Anticancer activity against human AN3-CA cells assessed as cell growth inhibition measured after 72 hrs by DAPI staining based analysis; type: functional; in short: as §1
C-4-II = assay: Anticancer activity against human C-4-II cells assessed as cell growth inhibition measured after 72 hrs by DAPI staining based analysis; type: functional
In short: (§2)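 Cells were seeded, and DNA content at 24 h after seeding (T0) was read by imaging of fixed, DAPI-stained cells. Cells were then exposed to a range of drug concentrations for a further 72 h (T72) and DNA content was read again. T72 values were normalized to T0, and GI50 was taken from curve fits as the concentration giving 50% growth inhibition relative to T0 and Ymax.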

CHL-1 = assay: Anticancer activity against human CHL-1 cells assessed as cell growth inhibition measured after 72 hrs by DAPI staining based analysis; type: functional; in short: as §2
DB = assay: Anticancer activity against human DB cells assessed as cell growth inhibition measured after 72 hrs by DAPI staining based analysis; type: functional
In short: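 Cells seeded, DAPI-stained DNA content of fixed cells read by imaging 24 h after seeding (T0), and again after a further 72 h exposure to a range of drug concentrations (T72). T72 values were normalized to T0. Curve fits gave the concentration producing 50% growth inhibition relative to T0 and Ymax (GI50).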

HT-1376 = assay: Anticancer activity against human HT-1376 cells assessed as cell growth inhibition measured after 72 hrs by DAPI staining based analysis; type: functional
[2] = Anticancer activity against human KHOS-240S cells assessed as cell growth inhibition measured after 72 hrs by DAPI staining based analysis; type: functional
[3] = Anticancer activity against human KPL-1 cells assessed as cell growth inhibition measured after 72 hrs by DAPI staining based analysis; type: functional
MCF7 [4] = assay: Anticancer activity against human MCF7 cells assessed as cell growth inhibition measured after 72 hrs by DAPI staining based analysis; type: functional
[5] = Anticancer activity against human MT-3 cells assessed as cell growth inhibition measured after 72 hrs by DAPI staining based analysis; type: functional
OVCAR-4 = assay: Anticancer activity against human OVCAR-4 cells assessed as cell growth inhibition measured after 72 hrs by DAPI staining based analysis; type: functional
RD = assay: Anticancer activity against human RD cells assessed as cell growth inhibition measured after 72 hrs by DAPI staining based analysis; type: functional
RPMI-6666 [6] = assay: Anticancer activity against human RPMI-6666 cells assessed as cell growth inhibition measured after 72 hrs by DAPI staining based analysis; type: functional
RXF 393 = assay: Anticancer activity against human RXF 393 cells assessed as cell growth inhibition measured after 72 hrs by DAPI staining based analysis; type: functional
SCC-15 = assay: Anticancer activity against human SCC-15 cells assessed as cell growth inhibition measured after 72 hrs by DAPI staining based analysis; type: functional
SH-4 = assay: Anticancer activity against human SH-4 cells assessed as cell growth inhibition measured after 72 hrs by DAPI staining based analysis; type: functional
SNU1 = assay: Anticancer activity against human SNU1 cells assessed as cell growth inhibition measured after 72 hrs by DAPI staining based analysis; type: functional
SW1990 = assay: Anticancer activity against human SW1990 cells assessed as cell growth inhibition measured after 72 hrs by DAPI staining based analysis; type: functional
A-431 = assay: Anticancer activity against human A-431 cells assessed as cell doubling measured for 72 hrs by DAPI staining based analysis; type: functional
CAL-27 = assay: Anticancer activity against human CAL-27 cells assessed as cell doubling measured for 72 hrs by DAPI staining based analysis; type: functional
COLO-320-HSR = assay: Anticancer activity against human COLO 320HSR cells assessed as cell doubling measured for 72 hrs by DAPI staining based analysis; type: functional
DU-4475 = assay: Anticancer activity against human DU-4475 cells assessed as cell doubling measured for 72 hrs by DAPI staining based analysis; type: functional
HCT-8 = assay: Anticancer activity against human HCT-8 cells assessed as cell doubling measured for 72 hrs by DAPI staining based analysis; type: functional
HEC-1-A = assay: Anticancer activity against human HEC-1-A cells assessed as cell doubling measured for 72 hrs by DAPI staining based analysis; type: functional
MC-CAR = assay: Anticancer activity against human MC-CAR cells assessed as cell doubling measured for 72 hrs by DAPI staining based analysis; type: functional
MDA-MB-453 = assay: Anticancer activity against human MDA-MB-453 cells assessed as cell doubling measured for 72 hrs by DAPI staining based analysis; type: functional
MDA-MB-468 = assay: Anticancer activity against human MDA-MB-468 cells assessed as cell doubling measured for 72 hrs by DAPI staining based analysis; type: functional
NCI-H508 = assay: Anticancer activity against human NCI-H508 cells assessed as cell doubling measured for 72 hrs by DAPI staining based analysis; type: functional
RPMI-6666 [7] = assay: Anticancer activity against human RPMI-6666 cells assessed as cell doubling measured for 72 hrs by DAPI staining based analysis; type: functional
SK-LMS-1 = assay: Anticancer activity against human SK-LMS-1 cells assessed as cell doubling measured for 72 hrs by DAPI staining based analysis; type: functional
[8] = Anticancer activity against human SW579 cells assessed as cell doubling measured for 72 hrs by DAPI staining based analysis; type: functional
SW684 = assay: Anticancer activity against human SW684 cells assessed as cell doubling measured for 72 hrs by DAPI staining based analysis; type: functional
SW780 = assay: Anticancer activity against human SW780 cells assessed as cell doubling measured for 72 hrs by DAPI staining based analysis; type: functional
SW 954 = assay: Anticancer activity against human SW 954 cells assessed as cell doubling measured for 72 hrs by DAPI staining based analysis; type: functional
COLO 205 = assay: Antitumor activity against human COLO 205 cells in xenograft model assessed as difference between median time to endpoint time of treated versus control group at 62.5 mg/kg; type: functional
MCF7 [9] = assay: Antitumor activity against human MCF7 cells in xenograft model assessed as difference between median time to endpoint time of treated versus control group at 62.5 mg/kg; type: functional

Sequence of Centromere-associated protein E (Q02224 whole entry I182L/K184T): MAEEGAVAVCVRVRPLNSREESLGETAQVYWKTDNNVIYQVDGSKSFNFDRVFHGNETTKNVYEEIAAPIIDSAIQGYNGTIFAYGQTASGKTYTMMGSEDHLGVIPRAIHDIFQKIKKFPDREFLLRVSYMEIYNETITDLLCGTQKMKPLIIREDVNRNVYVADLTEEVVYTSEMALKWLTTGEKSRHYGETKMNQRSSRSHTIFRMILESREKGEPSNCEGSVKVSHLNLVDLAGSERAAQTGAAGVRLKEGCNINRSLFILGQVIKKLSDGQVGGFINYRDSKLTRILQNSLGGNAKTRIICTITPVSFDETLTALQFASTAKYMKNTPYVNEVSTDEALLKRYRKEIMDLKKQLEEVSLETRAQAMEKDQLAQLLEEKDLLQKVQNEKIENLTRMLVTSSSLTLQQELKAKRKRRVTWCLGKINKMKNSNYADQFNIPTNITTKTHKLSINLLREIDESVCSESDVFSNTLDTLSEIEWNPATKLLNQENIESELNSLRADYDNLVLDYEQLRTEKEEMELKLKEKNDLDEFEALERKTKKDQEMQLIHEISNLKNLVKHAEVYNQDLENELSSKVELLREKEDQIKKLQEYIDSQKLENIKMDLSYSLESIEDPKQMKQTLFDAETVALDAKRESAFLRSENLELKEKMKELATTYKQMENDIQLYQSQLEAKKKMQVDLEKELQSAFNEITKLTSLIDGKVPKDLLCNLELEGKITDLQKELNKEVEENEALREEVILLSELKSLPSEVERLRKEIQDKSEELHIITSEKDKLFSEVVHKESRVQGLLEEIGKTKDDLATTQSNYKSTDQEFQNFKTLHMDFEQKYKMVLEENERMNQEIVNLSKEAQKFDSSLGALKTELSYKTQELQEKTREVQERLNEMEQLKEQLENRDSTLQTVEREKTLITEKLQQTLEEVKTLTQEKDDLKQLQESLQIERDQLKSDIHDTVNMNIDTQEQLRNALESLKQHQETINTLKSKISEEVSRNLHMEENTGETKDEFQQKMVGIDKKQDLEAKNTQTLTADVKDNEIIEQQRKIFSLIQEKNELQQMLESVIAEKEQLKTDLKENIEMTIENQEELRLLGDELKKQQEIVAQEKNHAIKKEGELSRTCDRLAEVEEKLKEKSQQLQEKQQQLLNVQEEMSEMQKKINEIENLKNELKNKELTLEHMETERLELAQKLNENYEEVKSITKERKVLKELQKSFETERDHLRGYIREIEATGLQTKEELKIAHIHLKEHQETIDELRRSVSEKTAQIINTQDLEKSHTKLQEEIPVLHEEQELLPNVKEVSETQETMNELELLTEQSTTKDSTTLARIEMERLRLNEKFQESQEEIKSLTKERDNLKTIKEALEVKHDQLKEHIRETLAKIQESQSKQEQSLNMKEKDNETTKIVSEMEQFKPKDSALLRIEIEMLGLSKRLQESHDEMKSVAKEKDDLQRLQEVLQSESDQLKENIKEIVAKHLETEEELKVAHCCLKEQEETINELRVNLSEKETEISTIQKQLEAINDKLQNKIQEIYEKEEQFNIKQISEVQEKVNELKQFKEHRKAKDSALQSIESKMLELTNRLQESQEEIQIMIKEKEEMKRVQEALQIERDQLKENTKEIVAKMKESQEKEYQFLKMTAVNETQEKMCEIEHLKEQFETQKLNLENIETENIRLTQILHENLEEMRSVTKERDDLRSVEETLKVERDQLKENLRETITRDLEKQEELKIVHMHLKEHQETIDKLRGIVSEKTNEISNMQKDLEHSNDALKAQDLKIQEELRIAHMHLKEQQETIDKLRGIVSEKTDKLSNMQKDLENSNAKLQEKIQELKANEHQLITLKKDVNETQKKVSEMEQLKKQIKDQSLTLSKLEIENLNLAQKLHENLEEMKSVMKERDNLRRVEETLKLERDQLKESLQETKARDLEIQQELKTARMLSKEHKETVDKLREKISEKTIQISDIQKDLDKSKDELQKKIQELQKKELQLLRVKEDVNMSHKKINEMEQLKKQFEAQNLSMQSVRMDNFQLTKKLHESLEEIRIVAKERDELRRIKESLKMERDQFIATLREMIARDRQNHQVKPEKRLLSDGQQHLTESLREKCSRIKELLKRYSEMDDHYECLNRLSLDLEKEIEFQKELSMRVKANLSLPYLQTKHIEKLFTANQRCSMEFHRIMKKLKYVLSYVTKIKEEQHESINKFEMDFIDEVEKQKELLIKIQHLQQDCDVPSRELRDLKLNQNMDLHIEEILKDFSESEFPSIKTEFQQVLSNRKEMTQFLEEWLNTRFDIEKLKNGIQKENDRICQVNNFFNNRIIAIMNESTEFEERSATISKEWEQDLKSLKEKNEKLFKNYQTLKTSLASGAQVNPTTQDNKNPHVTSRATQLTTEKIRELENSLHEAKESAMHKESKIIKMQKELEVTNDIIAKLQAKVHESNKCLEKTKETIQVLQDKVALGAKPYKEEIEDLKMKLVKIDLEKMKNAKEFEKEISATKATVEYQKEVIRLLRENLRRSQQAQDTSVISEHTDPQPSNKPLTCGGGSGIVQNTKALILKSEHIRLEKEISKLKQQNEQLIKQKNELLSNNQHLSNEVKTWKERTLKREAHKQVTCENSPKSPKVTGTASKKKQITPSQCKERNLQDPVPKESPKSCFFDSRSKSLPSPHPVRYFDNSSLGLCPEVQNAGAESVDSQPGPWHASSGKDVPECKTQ

Work on CC(C)Oc1ccc(C(=O)N[C@H](CNC(=O)CN(C)C)Cc2ccc(-c3cn4cccc([C@H](C)O)c4n3)cc2)cc1Cl [GSK-923295A] yielded a Ki [1] of 18 nM, a GI50 5637 of 23 nM and a GI50 (CWR22R) of 29 nM. It also gave a GI50 (639-V) of 27 nM, a GI50 (A204) of 18 nM and a GI50 (AN3-CA) of 23 nM. It also gave a GI50 (C-4-II) of 46 nM, a GI50 (CHL-1) of 24 nM and a GI50 (DB) of 21 nM. The GI50 (HT-1376) was 33 nM, the GI50 [2] was 37 nM and the GI50 [3] was 31 nM. For the same molecule, the GI50 (MCF7 [4]) was 29 nM, the GI50 [5] was 41 nM and the GI50 (OVCAR-4) was 30 nM. It also gave a GI50 (RD) of 28 nM, a GI50 (RPMI-6666 [6]) of 88 nM and a GI50 (RXF 393) of 32 nM. For the same molecule, the GI50 (SCC-15) was 63 nM, the GI50 (SH-4) was 44 nM and the GI50 (SNU1) was > 10000 nM. The GI50 (SW1990) was 127 nM, the Activity (A-431) was 2.95 and the Activity (CAL-27) was 2.55. For the same molecule, the Activity (COLO-320-HSR) was 3.25, the Activity (DU-4475) was 2.05 and the Activity (HCT-8) was 4.26. The Activity (HEC-1-A) was 2.67, the Activity (MC-CAR) was 2.03 and the Activity (MDA-MB-453) was 2.26. The Activity (MDA-MB-468) was 2.05, the Activity (NCI-H508) was 3.01 and the Activity (RPMI-6666 [7]) was 1.99. It also gave an Activity (SK-LMS-1) of 2.84, an Activity [8] of 1.41 and an Activity (SW684) of 1.13. For the same molecule, the Activity (SW780) was 2.73, the Activity (SW 954) was 1.62 and the Time (COLO 205) was 24.9 days. The Time (MCF7 [9]) was 5.4 days.

Source: ChEMBL document CHEMBL5705890, “Antitumor activity of an allosteric inhibitor of centromere-associated protein-E” (Proc Natl Acad Sci U S A, 2010)
